This is an account of results in ChEMBL document CHEMBL1150404, “Synthesis, alpha 1-adrenoceptor antagonist activity, and SAR study of novel arylpiperazine derivatives of phenytoin” (Bioorg Med Chem, 2008).

SMILES strings stand for the structures.

A short description of the assay: Displacement of [3H]prazosin from alpha-1-adrenoceptor in Wistar rat cerebral cortex membrane. Format: tissue-based. In a few lines: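 Rat brain homogenised in ice-cold 50 mM Tris–HCl pH 7.6, centrifuged twice at 20,000g for 20 min at 0–4 °C. Membranes incubated with [3H]prazosin 0.2 nM (α1) or [3H]clonidine 2 nM (α2) and 7–8 test concentrations (10^-11–10^-4 M). Filter-bound radioactivity counted by liquid scintillation; duplicates; curve-fitted, Ki by Cheng–Prusoff.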
(In general: Displacement assays read how much labelled ligand stays bound in the presence of the test substance.)

`COc1ccccc1N1CCN(C(C)CCN2C(=O)NC3c4ccccc4N(C)C3C2=O)CC1` (stereo not given) returned an inhibition constant Ki of 0.1 nM.

The compound `COc1ccccc1N1CCN(CCCCCn2nc(-n3ccnc3)ccc2=O)CC1` gave a Ki of 0.2 nM.

In turn, `COc1ccccc1N1CCN(CCN2C(=O)NC3c4ccccc4OC3C2=O)CC1` (stereo not given) had a Ki of 0.1 nM.

As for `CCOc1ccccc1OCCN1CCN(c2cnn(CCCCCCCN3CCN(c4ccccc4OCC)CC3)c(=O)c2Cl)CC1`, affinity was put at a Ki of 0.05 nM.

Take `COc1ccccc1N1CCN(C(C)CN2C(=O)NC3c4ccccc4OC3C2=O)CC1` (stereo not given): the Ki amounted to 0.1 nM.

In the case of `COc1ccccc1N1CCN(CCN2C(=O)C3Nc4ccccc4C3N(C)C2=O)CC1` (stereo not given), affinity was put at a Ki of 0.1 nM.

`CCOc1ccccc1N1CCN(CCCCCn2ncc(N3CCN(CCOc4ccccc4OC)CC3)c(Cl)c2=O)CC1`: the Ki was found to be 0.05 nM.

Compound `COc1ccccc1OCCN1CCN(c2cnn(CCN3CCN(c4ccccc4OC)CC3)c(=O)c2Cl)CC1` registered a Ki of 0.05 nM.

`CCOc1ccccc1OCCN1CCN(c2cnn(CCCCCCCN3CCN(c4ccccc4OC(C)C)CC3)c(=O)c2Cl)CC1` had an inhibition constant Ki of 0.05 nM.

The compound `COc1ccccc1N1CCN(C(C)CN2C(=O)C3C(c4ccccc4N3C)N(C)C2=O)CC1` (stereo not given) returned a Ki of 0.1 nM.

`COc1ccccc1N1CCN(CCN2C(=O)NC3c4ccccc4NC3C2=O)CC1` (stereo not given) came in with a Ki of 0.1 nM.

`COc1ccccc1N1CCN(CCCCCCn2nc(-n3ccc4ccccc43)ccc2=O)CC1` registered a Ki of 0.2 nM.

As for `CCOc1ccccc1OCCN1CCN(c2cnn(CCCN3CCN(c4ccccc4OCC)CC3)c(=O)c2Cl)CC1`, affinity was put at a Ki of 0.05 nM.

Take `CCOc1ccccc1OCCN1CCN(c2cnn(CCCCCN3CCN(c4ccccc4OCC)CC3)c(=O)c2Cl)CC1`: the Ki is 0.05 nM.

Turning to `COc1ccccc1N1CCN(C(C)CCN2C(=O)NC3c4ccccc4OC3C2=O)CC1` (stereo not given), the Ki is 0.1 nM.

Consider `CCOc1ccccc1OCCN1CCN(c2cnn(CCN3CCN(c4ccccc4OC)CC3)c(=O)c2Cl)CC1`, for which the affinity, expressed as Ki, was 0.05 nM.

Compound `CCOc1ccccc1OCCN1CCN(c2cnn(CCCCCCN3CCN(c4ccccc4OCC)CC3)c(=O)c2Cl)CC1` came in with a Ki of 0.05 nM.

As to `COc1ccccc1N1CCN(CCCN2C(=O)C3Sc4ccccc4C3N(C)C2=O)CC1` (stereo not given), the Ki amounted to 0.1 nM.

For the compound `CCOc1ccccc1OCCN1CCN(c2cnn(CCCN3CCN(c4ccccc4OC)CC3)c(=O)c2Cl)CC1`, the affinity corresponds to a Ki of 0.05 nM.

`COc1ccccc1N1CCN(CCCCCCCn2ncc(N3CCN(CC4COc5ccccc5O4)CC3)c(Cl)c2=O)CC1` (stereo not given) gave a Ki of 0.05 nM.

Compound `COc1ccccc1N1CCN(CCN2C(=O)C3Sc4ccccc4C3N=C2C)CC1` (stereo not given) gave a Ki of 0.5 nM.

The compound `CCOc1ccccc1N1CCN(CCCCn2ncc(N3CCN(CCOc4ccccc4OC)CC3)c(Cl)c2=O)CC1` showed a Ki of 0.05 nM.

Turning to `COc1ccccc1N1CCN(C(C)CCN2C(=O)C3Oc4ccccc4C3N(C)C2=O)CC1` (stereo not given), the affinity, expressed as Ki, was 0.1 nM.

Turning to `COc1ccccc1N1CCN(C(C)CCN2C(=O)C3C(c4ccccc4N3C)N(C)C2=O)CC1` (stereo not given), the inhibition constant (Ki) came out at 0.1 nM.

In turn, `COc1ccccc1N1CCN(CCN2C(=O)NC3c4ccccc4SC3C2=O)CC1` (stereo not given) gave a Ki of 0.1 nM.

Compound `COc1ccccc1N1CCN(C(C)CCN2C(=O)C3Nc4ccccc4C3N(C)C2=O)CC1` (stereo not given) gave a Ki of 0.1 nM.

With `COc1ccccc1N1CCN(C(C)CN2C(=O)C3Nc4ccccc4C3N(C)C2=O)CC1` (stereo not given), affinity was put at a Ki of 0.1 nM.

Compound `COc1ccccc1N1CCN(CCCn2nc(-n3ccnc3)ccc2=O)CC1` returned a Ki of 0.2 nM.

In turn, `COc1ccccc1N1CCN(CCN2C(=O)NC3c4ccccc4N(C)C3C2=O)CC1` (stereo not given) came in with a Ki of 0.1 nM.

In the case of `COc1ccccc1N1CCN(C(C)CCN2C(=O)C3Sc4ccccc4C3N(C)C2=O)CC1` (stereo not given), the Ki worked out at 0.1 nM.

The compound `COc1ccc(Cl)cc1N1CCN(CCN2C(=O)C3Sc4ccccc4C3N=C2C)CC1` (stereo not given) displayed a Ki of 0.5 nM.

In turn, `CCOc1ccccc1OCCN1CCN(c2cnn(CCCCCN3CCN(c4ccccc4OC(C)C)CC3)c(=O)c2Cl)CC1` displayed a Ki of 0.05 nM.

As for `CCOc1ccccc1OCCN1CCN(c2cnn(CCN3CCN(c4ccccc4OCC)CC3)c(=O)c2Cl)CC1`, the Ki was found to be 0.05 nM.

`CCOc1ccccc1N1CCN(CCn2ncc(N3CCN(CCOc4ccccc4OC)CC3)c(Cl)c2=O)CC1` displayed an inhibition constant Ki of 0.05 nM.

Compound `COc1ccccc1N1CCN(C(C)CCN2C(=O)NC3c4ccccc4NC3C2=O)CC1` (stereo not given) displayed a Ki of 0.1 nM.

Compound `COc1ccccc1OCCN1CCN(c2cnn(CCCCCN3CCN(c4ccccc4OC)CC3)c(=O)c2Cl)CC1` yielded a Ki of 0.05 nM.

In turn, `COc1ccccc1OCCN1CCN(c2cnn(CCCCCCCN3CCN(c4ccccc4OC(C)C)CC3)c(=O)c2Cl)CC1` yielded an inhibition constant Ki of 0.05 nM.

Compound `COc1ccccc1N1CCN(CCCN2C(=O)NC3c4ccccc4NC3C2=O)CC1` (stereo not given) showed a Ki of 0.1 nM.

With `COc1ccccc1N1CCN(CCCN2C(=O)C3C(c4ccccc4N3C)N(C)C2=O)CC1` (stereo not given), the affinity corresponds to a Ki of 0.1 nM.

Consider `COc1ccccc1N1CCN(CCN2C(=O)C3Oc4ccccc4C3N(C)C2=O)CC1` (stereo not given), for which the Ki is 0.1 nM.

Regarding `CCOc1ccccc1OCCN1CCN(c2cnn(CCCCN3CCN(c4ccccc4OC(C)C)CC3)c(=O)c2Cl)CC1`, the Ki came to 0.05 nM.

As for `CCOc1ccccc1N1CCN(CCCCCCCn2ncc(N3CCN(CCOc4ccccc4OC)CC3)c(Cl)c2=O)CC1`, the Ki was 0.05 nM.

In the case of `O=c1ccc(-n2cnc3ccccc32)nn1CCCCCCCN1CCN(c2ccccc2Cl)CC1`, the affinity corresponds to a Ki of 0.2 nM.

`COc1ccccc1N1CCN(CCCN2C(=O)NC3c4ccccc4N(C)C3C2=O)CC1` (stereo not given) gave a Ki of 0.1 nM.

Take `COc1ccc(Cl)cc1N1CCN(CCN2C(=O)C3Nc4ccccc4C3N=C2C)CC1` (stereo not given): the affinity corresponds to a Ki of 0.5 nM.

`COc1ccccc1OCCN1CCN(c2cnn(CCCN3CCN(c4ccccc4OC(C)C)CC3)c(=O)c2Cl)CC1` displayed a Ki of 0.05 nM.

Compound `COc1ccccc1OCCN1CCN(c2cnn(CCCCN3CCN(c4ccccc4OC(C)C)CC3)c(=O)c2Cl)CC1` displayed a Ki of 0.05 nM.

`CCOc1ccccc1OCCN1CCN(c2cnn(CCCCCCN3CCN(c4ccccc4OC)CC3)c(=O)c2Cl)CC1`: the inhibition constant (Ki) is 0.05 nM.

`COc1ccccc1N1CCN(C(C)CN2C(=O)NC3c4ccccc4NC3C2=O)CC1` (stereo not given): the affinity, expressed as Ki, was 0.1 nM.

In turn, `CCOc1ccccc1OCCN1CCN(c2cnn(CCN3CCN(c4ccccc4OC(C)C)CC3)c(=O)c2Cl)CC1` returned a Ki of 0.05 nM.

`CCOc1ccccc1OCCN1CCN(c2cnn(CCCCN3CCN(c4ccccc4OC)CC3)c(=O)c2Cl)CC1` gave a Ki of 0.05 nM.

As for `COc1ccccc1N1CCN(C(C)CN2C(=O)NC3c4ccccc4SC3C2=O)CC1` (stereo not given), the Ki worked out at 0.1 nM.

Take `O=c1ccc(-n2ccnc2)nn1CCCN1CCN(c2ccccc2Cl)CC1`: the affinity, expressed as Ki, was 0.2 nM.

Consider `COc1ccccc1N1CCN(C(C)CN2C(=O)C3Sc4ccccc4C3N(C)C2=O)CC1` (stereo not given), for which the Ki amounted to 0.1 nM.

For the compound `CCOc1ccccc1N1CCN(CCCn2ncc(N3CCN(CCOc4ccccc4OC)CC3)c(Cl)c2=O)CC1`, the Ki turned out to be 0.05 nM.

For the compound `CCOc1ccccc1OCCN1CCN(c2cnn(CCCCCCN3CCN(c4ccccc4OC(C)C)CC3)c(=O)c2Cl)CC1`, the Ki came to 0.05 nM.

As for `COc1ccccc1OCCN1CCN(c2cnn(CCCN3CCN(c4ccccc4OC)CC3)c(=O)c2Cl)CC1`, the affinity corresponds to a Ki of 0.05 nM.

With `COc1ccccc1OCCN1CCN(c2cnn(CCN3CCN(c4ccccc4OC(C)C)CC3)c(=O)c2Cl)CC1`, the affinity corresponds to a Ki of 0.05 nM.

In turn, `COc1ccccc1N1CCN(CCN2C(=O)C3Nc4ccccc4C3N=C2C)CC1` (stereo not given) registered a Ki of 0.5 nM.

As for `COc1ccccc1N1CCN(CCN2C(=O)C3Sc4ccccc4C3N(C)C2=O)CC1` (stereo not given), affinity was put at a Ki of 0.1 nM.

In turn, `COc1ccccc1OCCN1CCN(c2cnn(CCCCCCN3CCN(c4ccccc4OC(C)C)CC3)c(=O)c2Cl)CC1` gave a Ki of 0.05 nM.

Turning to `COc1ccccc1N1CCN(CCCN2C(=O)C3Nc4ccccc4C3N(C)C2=O)CC1` (stereo not given), the Ki worked out at 0.1 nM.

With `CCOc1ccccc1OCCN1CCN(c2cnn(CCCCCN3CCN(c4ccccc4OC)CC3)c(=O)c2Cl)CC1`, the inhibitory constant (Ki) was found to be 0.05 nM.

For the compound `COc1ccccc1N1CCN(CCCN2C(=O)NC3c4ccccc4OC3C2=O)CC1` (stereo not given), affinity was put at a Ki of 0.1 nM.

In turn, `COc1cc2nc(N3CCN(C(=O)c4ccco4)CC3)nc(N)c2cc1OC` [PRAZOSIN] gave a Ki of 0.24 nM.

Regarding `COc1ccccc1N1CCN(C(C)CN2C(=O)NC3c4ccccc4N(C)C3C2=O)CC1` (stereo not given), the Ki is 0.1 nM.

As for `COc1ccccc1N1CCN(CCN2C(=O)C3C(c4ccccc4N3C)N(C)C2=O)CC1` (stereo not given), the affinity corresponds to a Ki of 0.1 nM.

Compound `CCOc1ccccc1OCCN1CCN(c2cnn(CCCN3CCN(c4ccccc4OC(C)C)CC3)c(=O)c2Cl)CC1` displayed a Ki of 0.05 nM.

In the case of `COc1ccccc1OCCN1CCN(c2cnn(CCCCN3CCN(c4ccccc4OC)CC3)c(=O)c2Cl)CC1`, affinity was put at a Ki of 0.05 nM.

`COc1ccccc1N1CCN(CCCCCCCn2nc(-n3ccc4ccccc43)ccc2=O)CC1` came in with a Ki of 0.2 nM.

As to `COc1ccccc1N1CCN(C(C)CCN2C(=O)NC3c4ccccc4SC3C2=O)CC1` (stereo not given), the Ki came out at 0.1 nM.

The compound `CCOc1ccccc1OCCN1CCN(c2cnn(CCCCCCCN3CCN(c4ccccc4OC)CC3)c(=O)c2Cl)CC1` returned a Ki of 0.05 nM.

For the compound `COc1ccccc1OCCN1CCN(c2cnn(CCCCCCCN3CCN(c4ccccc4OC)CC3)c(=O)c2Cl)CC1`, affinity was put at a Ki of 0.05 nM.

`COc1ccccc1N1CCN(C(C)CN2C(=O)C3Oc4ccccc4C3N(C)C2=O)CC1` (stereo not given) registered a Ki of 0.1 nM.

As for `COc1ccccc1N1CCN(CCCN2C(=O)C3Oc4ccccc4C3N(C)C2=O)CC1` (stereo not given), the Ki is 0.1 nM.

`COc1ccccc1OCCN1CCN(c2cnn(CCCCCCN3CCN(c4ccccc4OC)CC3)c(=O)c2Cl)CC1`: the inhibitory constant (Ki) was found to be 0.05 nM.

Consider `CCOc1ccccc1OCCN1CCN(c2cnn(CCCCN3CCN(c4ccccc4OCC)CC3)c(=O)c2Cl)CC1`, for which the affinity corresponds to a Ki of 0.05 nM.

`CCOc1ccccc1N1CCN(CCCCCCn2ncc(N3CCN(CCOc4ccccc4OC)CC3)c(Cl)c2=O)CC1` registered a Ki of 0.05 nM.

The compound `COc1ccccc1OCCN1CCN(c2cnn(CCCCCN3CCN(c4ccccc4OC(C)C)CC3)c(=O)c2Cl)CC1` gave an inhibition constant (Ki) of 0.05 nM.

Compound `COc1ccccc1N1CCN(CCCN2C(=O)NC3c4ccccc4SC3C2=O)CC1` (stereo not given) showed a Ki of 0.1 nM.

The Ki is a measure of affinity in units of concentration, obtained from inhibition or displacement. Higher therefore signals lower affinity.
